The values below come from ChEMBL document CHEMBL1134640, “A novel series of highly potent benzimidazole-based microsomal triglyceride transfer protein inhibitors” (J Med Chem, 2001).

Assay [1] concerns Mesocricetus auratus. Briefly: 50% lowering of plasma TC in standard-diet-fed golden Syrian hamsters 16h postdosing. 15 mg/kg required for.
The target in assay [2] is T1, Microsomal triglyceride transfer protein large subunit (Homo sapiens, UniProt P55157).
T1 sequence (P55157 whole entry): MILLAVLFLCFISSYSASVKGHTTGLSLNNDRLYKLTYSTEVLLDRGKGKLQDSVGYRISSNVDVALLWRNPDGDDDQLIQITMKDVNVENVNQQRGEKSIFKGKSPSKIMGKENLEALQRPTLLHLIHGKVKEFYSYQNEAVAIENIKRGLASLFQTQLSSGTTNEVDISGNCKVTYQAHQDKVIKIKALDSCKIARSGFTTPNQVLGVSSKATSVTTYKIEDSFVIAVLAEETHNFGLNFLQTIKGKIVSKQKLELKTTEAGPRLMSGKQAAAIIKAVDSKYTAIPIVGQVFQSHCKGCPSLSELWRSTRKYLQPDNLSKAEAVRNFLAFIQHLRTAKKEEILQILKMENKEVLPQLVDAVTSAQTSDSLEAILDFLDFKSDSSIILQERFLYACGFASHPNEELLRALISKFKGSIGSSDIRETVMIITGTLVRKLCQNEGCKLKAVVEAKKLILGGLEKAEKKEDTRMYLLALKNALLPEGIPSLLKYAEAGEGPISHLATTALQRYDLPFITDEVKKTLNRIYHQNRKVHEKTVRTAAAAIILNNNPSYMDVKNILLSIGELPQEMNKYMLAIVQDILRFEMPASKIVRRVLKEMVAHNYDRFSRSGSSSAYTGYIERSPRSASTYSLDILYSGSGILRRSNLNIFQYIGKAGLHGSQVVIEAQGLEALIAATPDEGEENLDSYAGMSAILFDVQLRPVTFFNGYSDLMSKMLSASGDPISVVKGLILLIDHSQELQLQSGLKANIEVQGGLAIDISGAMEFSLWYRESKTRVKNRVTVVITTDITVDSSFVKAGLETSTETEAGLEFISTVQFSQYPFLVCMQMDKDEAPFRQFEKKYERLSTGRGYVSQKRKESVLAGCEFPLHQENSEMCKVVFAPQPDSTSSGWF
The assay can be described thus: In vitro inhibition of human Microsomal Triglyceride Transfer Protein, (triglyceride transfer assay).

Assay [3] has as its system Mesocricetus auratus. The assay can be described thus: PlasmaTC lowering was determined in standard-diet-fed after 16h of postdosing of at 15 mg/kg in golden Syrian hamsters.
Assay [4] addresses T1, Microsomal triglyceride transfer protein large subunit. The assay can be described thus: (§1) In vitro inhibition of human microsomal triglyceride transfer protein in HepG2 cells using apoB secretion assay. In kind it is cell-based.
The nature of assay [5]: TC lowering at dose was measured as % lowering of plasma TC in standard-diet-fed cynomolgus monkeys 16h postdosing. In kind it is functional, Cercopithecidae. Summed up:
(§2)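 Cynomolgus monkeys on standard diet received oral dosing once daily for 7 days. Plasma TC was measured 16 h postdosing. Values are percent lowering at a stated dose (mg/kg), or ED50, the dose producing 50% TC lowering.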

For assay [6], the system named is Mesocricetus auratus. Briefly: TC lowering at 8 mg/kg was measured as % lowering of plasma TC in standard-diet-fed golden Syrian hamsters 16h postdosing.
Assay [7] in a line: PlasmaTC lowering was determined in standard-diet-fed cynomolgus monkeys after 16h of postdosing of at 5 mg/kg. Type of assay: functional, Cercopithecidae. Summed up:
as §2

Assay [8] is described as follows: PlasmaTC lowering was determined in standard-diet-fed cynomolgus monkeys after 16h of postdosing of at 1.25 mg/kg. Type of assay: functional, Cercopithecidae. Summed up:
as §2

Assay [9] is described as follows: Dose required for 50% lowering of plasma TC in standard-diet-fed golden Syrian hamsters 16h postdosing. In kind it is functional. Summed up:
(§3)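 Golden Syrian hamsters on standard diet were dosed orally once daily for 3 days. Plasma total cholesterol was measured 16 h after dosing. Values are percent TC lowering at a given dose (mg/kg), or ED50, the dose giving 50% plasma TC lowering.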

The target in assay [10] is T1, Microsomal triglyceride transfer protein large subunit. Described as §1. Type of assay: functional, cell-based.
Assay [11] shares this target. The assay can be described thus: In vitro inhibition of human microsomal triglyceride transfer protein using triglyceride transfer assay.
Assay [12] is described as follows: PlasmaTC lowering was determined in standard-diet-fed cynomolgus monkeys after 16h of postdosing at 10 mg/kg. In kind it is functional, Cercopithecidae. Summed up: as §2
Assay [13] is described as follows: Dose required for 50% lowering of plasma TC in standard-diet-fed cynomolgus monkeys. In kind it is functional. To be noted: Cercopithecidae. Summed up:
as §2

Assay [14] is described as follows: PlasmaTC lowering was determined in standard-diet-fed cynomolgus monkeys after 16h of postdosing at 2.5 mg/kg. Type of assay: functional, Cercopithecidae. Summed up: as §2
Assay [15] in a line: PlasmaTC lowering was determined in standard-diet-fed cynomolgus monkeys after 16h of postdosing at 5 mg/kg. Type of assay: functional, Cercopithecidae. Summed up: as §2
Assay [16] in a line: PlasmaTC lowering was determined in standard-diet-fed cynomolgus monkeys after 16h of postdosing at 1.25 mg/kg. Type of assay: functional, Cercopithecidae. Summed up: as §2
Assay [17] in a line: Dose required for 50% lowering of plasma TC in standard-diet-fed golden Syrian hamsters 16h postdosing. Type of assay: functional. Summed up:
as §3

Assay [18] can be described thus: PlasmaTC lowering was determined in standard-diet-fed cynomolgus monkeys after 16h of postdosing of at 2.5 mg/kg. In kind it is functional, Cercopithecidae. Summed up:
as §2

The nature of assay [19]: ED50 represents dose required for 50% lowering of plasma TC in standard-diet-fed golden Syrian hamsters 16h postdosing. To be noted: Mesocricetus auratus.
Assay [20] concerns the target T1, Microsomal triglyceride transfer protein large subunit. Briefly: In vitro inhibition of human Microsomal Triglyceride Transfer Protein (triglyceride transfer assay).
Assay [21] can be described thus: Dose required for 50% lowering of plasma TC in standard-diet-fed cynomolgus monkeys 16h postdosing. As to conditions: Cercopithecidae. Type of assay: functional. Summed up: as §2
The nature of assay [22]: PlasmaTC lowering was determined in standard-diet-fed cynomolgus monkeys after 16h of postdosing of at 0.3 mg/kg. In kind it is functional, Cercopithecidae. Summed up: as §2
A short description of assay [23]: PlasmaTC lowering was determined in standard-diet-fed cynomolgus monkeys after 16h of postdosing of at 0.1 mg/kg. Type of assay: functional, Cercopithecidae. Summed up:
as §2

Assay [24] can be described thus: PlasmaTC lowering was determined in standard-diet-fed cynomolgus monkeys after 16h of postdosing of at 1 mg/kg. In kind it is functional, Cercopithecidae. Summed up: as §2

Consider `CCCc1nc2c(NC(=O)c3ccccc3-c3ccc(C(F)(F)F)cc3)cccc2n1CCCCC1(C(=O)NCC(F)(F)F)c2ccccc2-c2ccccc21`, for which the TC lowering in the assay on Mesocricetus auratus [1] is listed as -44%. In addition, in assay [2], the IC50 (in general, the concentration at which inhibition is half-maximal) was found to be 2 nM.

`O=C(Nc1cccc2c1ncn2CCCC1(C(=O)NCC(F)(F)F)c2ccccc2-c2ccccc21)c1ccccc1-c1ccc(C(F)(F)F)cc1`: in the assay with Mesocricetus auratus [3], the TC lowering is -11%. The compound also registered an IC50 in assay [2] of 10 nM.

As for `CC(C)c1nc2c(NC(=O)c3ccccc3-c3ccc(C(F)(F)F)cc3)cccc2n1CCCCC1(C(=O)NCC(F)(F)F)c2ccccc2-c2ccccc21`, the half-inhibitory concentration (IC50) in [4] was found to be 0.06 nM; in [2] it was 4 nM. Also, the TC lowering in assay [5] is recorded as -39%; with Mesocricetus auratus [6] it was -60%.

Consider `Cc1nc2c(NC(=O)c3ccccc3-c3ccc(C(F)(F)F)cc3)cccc2n1CCCCC1(C(=O)NCC(F)(F)F)c2ccccc2-c2ccccc21`, for which the TC lowering in [7] is listed as -80%; in assay [8] it was -51%. For the same compound, the IC50 in assay [4] came to 0.15 nM; in [2] it was 1 nM. For the same compound, the ED50 in assay [9] amounted to 2.5 mg/kg.

Consider `O=C(NC1CCN(CCCCC2(C(=O)NCC(F)(F)F)c3ccccc3-c3ccccc32)CC1)c1ccccc1-c1ccc(C(F)(F)F)cc1` [LOMITAPIDE], for which the IC50 worked out at 0.8 nM in assay [10] and 8 nM in assay [11]. Moreover, the TC lowering in assay [12] is -88%; in [14], -65%; in [15] it was -74%; in assay [16], -35%. The results for the ED50 in assay [13] and in assay [17] were 2 mg/kg and 2.3 mg/kg, respectively.

For the compound `O=C(Nc1cccc2c1ncn2CCCCC1(C(=O)NCC(F)(F)F)c2ccccc2-c2ccccc21)c1ccccc1-c1ccc(C(F)(F)F)cc1`, the TC lowering in assay [18] is on record as -19%; in [7] it was -52%. Also, the half-inhibitory concentration (IC50) came to 0.24 nM in assay [4] and 5 nM in assay [20]. The compound further showed an ED50 in assay [19] of 12 mg/kg.

On to `Cc1ccc2c(nc(C)n2CCCCC2(C(=O)NCC(F)(F)F)c3ccccc3-c3ccccc32)c1NC(=O)c1ccccc1-c1ccc(C(F)(F)F)cc1`, for which the IC50 was found to be 0.03 nM in assay [4] and 1 nM in [2]. For the same compound, the TC lowering was -83% in assay [8], -43% in assay [22], -28% in assay [23] and -76% in [24]. Further, the ED50 in assay [21] amounted to 0.38 mg/kg; in assay [9] it was 0.28 mg/kg.

`Cc1ccc2c(ncn2CCCCC2(C(=O)NCC(F)(F)F)c3ccccc3-c3ccccc32)c1NC(=O)c1ccccc1-c1ccc(C(F)(F)F)cc1`: the TC lowering in assay [18] is -68%. Further, the half-inhibitory concentration (IC50) stood at 0.02 nM in [4] and 1 nM in assay [2]. This compound came in with an ED50 in assay [9] of 3.8 mg/kg.
